Article PMC3846175 (Bioorganic & medicinal chemistry, 2013)
“And” between values parts separate entries of the source, which are not always exact repeats. Equal entries are not always repeated. Structures can show the parent of a compound that is named as a salt. Where two headings read alike, the source gives them in different places.

Experiments:
[1] = system: T. b. r. STIB900; conditions: mouse, ref [10], [14], [16], [23], cited from earlier work
[2] = system: poly(dA-dT)2; test: Thermal melting; assay type: binding
[3] = system: T. b. brucei GVR35; test: T. b. brucei GVR35 CNS mouse model; assay type: in vivo, Trypanosoma brucei brucei
Method in brief: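 Second-stage (CNS) infection model in mice with T. b. brucei GVR35. The test compound was given orally at 100 mg/kg for 5 days, and a 10-day course was also run. The comparator was diminazene, given as a single 40 mg/kg intraperitoneal dose. Survival was the endpoint. Protocols were approved by the Canton Basel-Stadt veterinary authorities.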

[4] = system: T. b. r. STIB900; test: T. b. r. STIB900 acute mouse model; assay type: in vivo, Trypanosoma brucei rhodesiense
[5] = system: Trypanosoma brucei rhodesiense STIB900; conditions: read-out: T. b. r. IC50; strain STIB900; comparator data; ref [10], [16]; cited from earlier work
[6] = system: Plasmodium falciparum K1; conditions: read-out: P. f. IC50; strain K1; comparator data; ref [10], [16]; cited from earlier work
[7] = system: T. b. brucei GVR35; conditions: mouse; po 100 mg/kg for 5 days; ref [5]; cited from earlier work
[8] = system: Plasmodium falciparum K1; test: In vitro assay with P. f. K1 strain; assay type: cell-based; conditions: IC50 ratio
[9] = po 100 mg/kg for 5 days, 100 mg/kg

N=C(NO)c1ccc(-c2ccc(-c3ccc(/C(N)=N\O)cc3)o2)cc1 [2b]
Cures (mice that survive and are parasite free for 60 days) ([1]; po 100 mg/kg daily for 4 days, 100 mg/kg): no cure and 0/4

N=C(N)c1ccc(-c2cncc(-c3ccc(C(=N)N)cn3)n2)cc1 [19a, 2-(4′-amidinophenyl)-6-(5′-amidinopyridin-2′-yl)pyrazine hydrochloride]
Decrease in ΔTm value relative to parent compound 10 [2]: 2 °C

N/C(=N\O)c1ccc(-c2cncc(-c3ccc(/C(N)=N\O)nc3)n2)cn1 [24b, 2,6-Di-(2′-N-hydroxyamidinopyridin-5′-yl)pyrazine hydrochloride]
MSD (mean survival days) ([3]; po 100 mg/kg for 5 days): 67.2 days | No. of mice cured (survival >180 days without parasitemia relapse) [3, 9]: not curative and 0/5 | Cures (mice that survive and are parasite free for 60 days) ([4]; po 25 mg/kg daily for 4 days): cures of all mice

N=C(N)c1ccc(-c2ccc(-c3ccc(C(=N)N)cn3)o2)nc1 [4a]
IC50 [5]: 21 nM | IC50 [6]: 83 nM | Cures (mice that survive and are parasite free for 60 days) ([1]; ip 5 mg/kg daily for 4 days): 3/4 | Survival (average days of survival) ([1]; ip 5 mg/kg daily for 4 days): >49.5 days | Cures (mice that survive and are parasite free for 60 days) ([1]; ip 20 mg/kg daily for 4 days): 4/4 | Survival (average days of survival) ([1]; ip 20 mg/kg daily for 4 days): >60 days

CO/N=C(\N)c1ccc(-c2ccc(-c3ccc(/C(N)=N/OC)cn3)o2)nc1 [4c]
MSD (mean survival days) [7]: >180 days | No. of mice cured (survival >180 days without parasitemia relapse) [7]: 5/5 | Cures (mice that survive and are parasite free for 60 days) ([1]; po 25 mg/kg daily for 4 days): 2/4 | Survival (average days of survival) ([1]; po 25 mg/kg daily for 4 days): >42 days

CONC(=N)c1ccc(-c2ccc(-c3ccc(C(=N)NOC)cc3)o2)cc1 [2c, pafuramidine]
MSD (mean survival days) [7]: >167.8 days | No. of mice cured (survival >180 days without parasitemia relapse) [7]: 3/5 | Cures (mice that survive and are parasite free for 60 days) ([1]; po 10 mg/kg daily for 4 days): 4/4 | Survival (average days of survival) ([1]; po 10 mg/kg daily for 4 days): >60 days | Cures (mice that survive and are parasite free for 60 days) ([1]; po 25 mg/kg daily for 4 days): 4/4 | Survival (average days of survival) ([1]; po 25 mg/kg daily for 4 days): >60 days

N=C(N)c1ccc(-c2cncc(-c3ccc(C(=N)N)cc3F)n2)c(F)c1 [15b, 2,6-Di-(4′-amidino-2′-fluorophenyl)pyrazine hydrochloride]
Cures (mice that survive and are parasite free for 60 days) ([4]; ip 5 mg/kg daily for 4 days): no cures

CO/N=C(\N)c1ccc(-c2cncc(-c3ccc(/C(N)=N\OC)cn3)n2)nc1 [25a, 2,6-Di-(5′-N-methoxyamidinopyridin-2′-yl)pyrazine hydrochloride]
MSD (mean survival days) ([3]; po 100 mg/kg for 5 days): 95.2 days | No. of mice cured (survival >180 days without parasitemia relapse) [3, 9]: not curative and 0/5

N=C(N)c1ccc(-c2cnc(-c3ccc(C(=N)N)cc3)cn2)cc1 [compound 6]
IC50 [5]: 18 nM | IC50 [6]: 0.4 nM | Cures (mice that survive and are parasite free for 60 days) ([1]; ip 5 mg/kg daily for 4 days, 5 mg/kg): no cure and 0/4

N=C(N)c1ccc(-c2cncc(-c3ccc(C(=N)N)cc3)n2)cc1 [compound 10, 2,6-Di-(4′-amidinophenyl)pyrazine hydrochloride]
Fold less potent than 6 against P. f. [8]: 25 fold

N=C(N)c1ccc(-c2cncc(-c3ccc(C(=N)N)nc3)n2)cn1 [23b, 2,6-Di-(2′-amidinopyridin-5′-yl)pyrazine hydrochloride]
Decrease in ΔTm value relative to parent compound 10 [2]: 3.0 °C

N=C(N)c1ccc(-c2ccc(-c3ccc(C(=N)N)cn3)o2)cc1 [3a]
IC50 [5]: 6.5 nM | IC50 [6]: 6.5 nM | Cures (mice that survive and are parasite free for 60 days) ([1]; ip 5 mg/kg daily for 4 days): 3/4 | Survival (average days of survival) ([1]; ip 5 mg/kg daily for 4 days): >54.5 days | Cures (mice that survive and are parasite free for 60 days) ([1]; ip 20 mg/kg daily for 4 days): 4/4 | Survival (average days of survival) ([1]; ip 20 mg/kg daily for 4 days): >60 days

CO/N=C(\N)c1ccc(-c2cncc(-c3ccc(/C(N)=N\OC)cc3)n2)cc1 [compound 12, 2,6-Di-(4′-N-methoxyamidinophenyl)pyrazine hydrochloride]
No. of mice cured (survival >180 days without parasitemia relapse) ([3]; po 100 mg/kg for 5 days): 2/5 | No. of mice cured (survival >180 days without parasitemia relapse) ([3]; po 100 mg/kg for 10 days): 3/4

CO/N=C(\N)c1ccc(-c2ccc(-c3ccc(/C(N)=N/OC)cn3)o2)cc1 [3c]
MSD (mean survival days) [7]: >180 days | No. of mice cured (survival >180 days without parasitemia relapse) [7]: 5/5 | Cures (mice that survive and are parasite free for 60 days) ([1]; po 25 mg/kg daily for 4 days): 4/4 | Survival (average days of survival) ([1]; po 25 mg/kg daily for 4 days): >60 days

N/C(=N\O)c1ccc(-c2cncc(-c3ccc(/C(N)=N/O)cc3)n2)cc1 [compound 11, 2,6-Di-(4′-N-hydroxyamidinophenyl)pyrazine hydrochloride]
No. of mice cured (survival >180 days without parasitemia relapse) [3, 9]: no cures and 0/5 | Cures (mice that survive and are parasite free for 60 days) ([4]; po 25 mg/kg daily for 4 days): cures of all mice

N=C(N)c1ccc(-c2cncc(-c3ccc(C(=N)N)cn3)n2)nc1 [23a, 2,6-Di-(5′-amidinopyridin-2′-yl)pyrazine hydrochloride]
Decrease in ΔTm value relative to parent compound 10 [2]: 3.9 °C

N=C(N)c1ccc(-c2ccc(-c3ccc(C(=N)N)cc3)o2)cc1 [2a, furamidine]
Cures (mice that survive and are parasite free for 60 days) ([1]; ip 5 mg/kg daily for 4 days): 1/4 | Survival (average days of survival) ([1]; ip 5 mg/kg daily for 4 days): >46 days | Cures (mice that survive and are parasite free for 60 days) ([1]; ip 20 mg/kg daily for 4 days): 3/4 | Survival (average days of survival) ([1]; ip 20 mg/kg daily for 4 days): >57.75 days
